Reference: the RNAGym collection of RNA variant scans (doi:10.1126/science.aae0568)
This sample holds only a part of the variants without activity.

B1: tRNA (parent)
chain: GUUCCGUUGGCGUAAUGGUAACGCGUCUCCCUCCUAAGGAGAAGACUGCGGGUUCGAGUCCCGUACGGAACG

Variants of: B1
Test: yeast fitness relative to wild type (ratio to wild type); higher = fitter; tRNA-Arg(CCU), competitive growth, 37 C, YPD
Method in brief: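 Variants of the tRNA-Arg(CCU) gene, chemically synthesised with a 3% per-site mutation rate at 69 sites, were placed at the native genomic locus in Saccharomyces cerevisiae. The pooled strains were competed in YPD at 37°C for 24 hours in six parallel replicates. Gene amplicons from the start population and from each end population were read by 100-nucleotide paired-end sequencing. Darwinian fitness relative to wild type came from changes in genotype frequencies; genotypes needed ≥ 100 starting reads, and estimates < 0.5 were set to 0.5.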

Variant | yeast fitness
G9A G56U G58A | 0.563
G9A G58A G67A | 0.959
G9A G58C | 0.895
G9A G58C U59C | 0.632
G9A G58U A70G | 0.984
G9A G63A | 1.06
G9A G67A | 0.883
G9A G67C | 0.932
G9A G68C | 0.857
G9A U13A A15G C27U | ≤ 0.5
G9A U13A C46U | 0.708
G9A U13A U19C C30U C61A | ≤ 0.5
G9A U13A U32A | 0.839
G9A U13A U47A C60A | ≤ 0.5
G9A U13C | 0.893
G9A U13C C29G | ≤ 0.5
G9A U13C C29G A69U | 0.53
G9A U13C U19C | 0.907
G9A U16A G23C C24A U28G C34U A37U | ≤ 0.5
G9A U16C A20G A42G G68U | ≤ 0.5
G9A U16C A57G | 0.598

Variant | yeast fitness
G9A U16C A69C | 0.763
G9A U16C C29G U53A | ≤ 0.5
G9A U16C C30G C34G A40G C61A C62U G63C | 0.666
G9A U16C U19G C27A C33U U53C A65U C66U | ≤ 0.5
G9A U16C U28G U59A | ≤ 0.5
G9A U16C U32G G48C | ≤ 0.5
G9A U16C U32G G48C G58C | ≤ 0.5
G9A U16G | 0.799
G9A U19A | 1.04
G9A U19A A43G A69C | 0.541
G9A U19A A65C | 0.746
G9A U19A C49G U59C | ≤ 0.5
G9A U19C | 0.983
G9A U19C A69C | 0.834
G9A U19C C33U A40U U59A | ≤ 0.5
G9A U19C C49G | 0.634
G9A U19C G23C | ≤ 0.5
G9A U19C G23C C49U | ≤ 0.5
G9A U19C G23C U59A G68C | ≤ 0.5
G9A U19G | 0.848
G9A U19G A37C A43U C46G G68A | ≤ 0.5

Variant | yeast fitness
G9A U19G A45G | 0.528
G9A U19G A57G | 0.503
G9A U19G C66U | 0.64
G9A U26A A36U A40C A65U | ≤ 0.5
G9A U26A A43U | 0.616
G9A U26A A43U C55U | ≤ 0.5
G9A U26A U28C C55U G58A U59C | 0.555
G9A U26G | 0.967
G9A U26G C46U | 0.726
G9A U26G C55G | 0.57
G9A U28A A65U | ≤ 0.5
G9A U28A C55U G68A | ≤ 0.5
G9A U28A C60G | ≤ 0.5
G9A U28A C62U G68A | ≤ 0.5
G9A U28A G41C A65C G67C | 0.579
G9A U28C A40C G48A | ≤ 0.5
G9A U28C A70G | 0.673
G9A U28C C30U A69U | ≤ 0.5
G9A U28C C49A | ≤ 0.5
G9A U28C C55G C62G | ≤ 0.5
G9A U28C G44A G51C G58C G68C | ≤ 0.5

Variant | yeast fitness
G9A U28G A40C A42G A69C | 0.963
G9A U28G A45C | ≤ 0.5
G9A U32A G48C | 0.531
G9A U32C | 0.943
G9A U32C A43G G52A C61G | 0.63
G9A U32C C33G A37G G52A C55U | 0.558
G9A U32C C33G A37G G52A C55U G63A A65U | ≤ 0.5
G9A U32G A40C C46G | ≤ 0.5
G9A U32G C49G C55A | ≤ 0.5
G9A U35C A42U G63A | ≤ 0.5
G9A U47A | 0.796
G9A U53C | 0.77
G9A U54A A69C | 0.746
G9A U54C C61G | 0.565
G9A U54C G56A | 0.661
G9A U54G | 0.552
G9A U59A A69G | 0.697
G9A U59A C66A | 0.55
G9A U59C A69U | 0.776
G9A U64A | 0.811
